# Laboratory results taken from paper PMC9524580 (Neuropharmacology, 2022).
# “Also recorded” adds a separate entry of the source.
# Experiments:
# [1] = biological target: high sensitivity (HS) α4(2)β2(3) nAChR (Homo sapiens, UniProt P17787+P43681); assay type: cell-based; conditions: for Effect on ACh-evoked peak-current responses of HS α4β2 receptors: 100 μM compound co-applied with control ACh (10 μM)
# [2] = biological target: low sensitivity (LS) α4(3)β2(2) nAChR (Homo sapiens, UniProt P17787+P43681); test: Two-electrode voltage clamp of Xenopus oocytes expressing LS α4β2 nAChR; assay type: cell-based; conditions: for Effect on ACh-evoked peak-current responses of LS α4β2 receptors: 100 μM compound co-applied with control ACh (100 μM)
# Chain of low sensitivity (LS) α4(3)β2(2) nAChR (P17787 26-502): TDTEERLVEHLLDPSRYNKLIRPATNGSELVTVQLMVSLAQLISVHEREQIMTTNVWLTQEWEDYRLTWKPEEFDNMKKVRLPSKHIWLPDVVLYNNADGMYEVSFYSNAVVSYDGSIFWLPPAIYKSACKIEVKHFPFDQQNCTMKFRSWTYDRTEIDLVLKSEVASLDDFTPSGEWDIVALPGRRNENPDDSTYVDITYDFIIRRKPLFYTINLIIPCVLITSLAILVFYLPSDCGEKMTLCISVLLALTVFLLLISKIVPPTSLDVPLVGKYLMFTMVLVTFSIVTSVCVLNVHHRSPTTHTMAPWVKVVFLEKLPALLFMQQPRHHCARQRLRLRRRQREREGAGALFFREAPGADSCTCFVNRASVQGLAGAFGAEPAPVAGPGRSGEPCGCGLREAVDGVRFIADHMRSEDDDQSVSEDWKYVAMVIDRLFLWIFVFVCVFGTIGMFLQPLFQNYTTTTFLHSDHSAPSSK
# Chain of low sensitivity (LS) α4(3)β2(2) nAChR (P43681 29-627 limits assumed): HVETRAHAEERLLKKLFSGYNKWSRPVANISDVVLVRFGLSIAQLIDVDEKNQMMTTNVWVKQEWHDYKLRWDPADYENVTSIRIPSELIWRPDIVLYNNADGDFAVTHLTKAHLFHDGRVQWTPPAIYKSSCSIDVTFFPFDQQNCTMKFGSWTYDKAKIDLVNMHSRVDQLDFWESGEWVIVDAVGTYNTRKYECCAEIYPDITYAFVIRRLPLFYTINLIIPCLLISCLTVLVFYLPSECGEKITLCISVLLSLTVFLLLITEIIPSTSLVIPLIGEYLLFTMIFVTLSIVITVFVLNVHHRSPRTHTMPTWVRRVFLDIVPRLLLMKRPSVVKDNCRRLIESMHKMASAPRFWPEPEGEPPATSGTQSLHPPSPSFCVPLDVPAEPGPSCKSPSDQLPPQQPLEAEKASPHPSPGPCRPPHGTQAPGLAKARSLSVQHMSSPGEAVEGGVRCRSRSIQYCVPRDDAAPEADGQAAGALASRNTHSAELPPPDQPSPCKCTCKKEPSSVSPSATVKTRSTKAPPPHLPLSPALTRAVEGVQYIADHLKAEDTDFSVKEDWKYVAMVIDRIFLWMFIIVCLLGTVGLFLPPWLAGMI
# Chain of low sensitivity (LS) α4(3)β2(2) nAChR (P43681 29-627 limits assumed): as above
# human α7 nAChR = human α7 nAChR (Homo sapiens, UniProt P36544); test: Two-electrode voltage clamp of Xenopus oocytes expressing α7 nAChR; assay type: cell-based; conditions: for α7 net-charge response to compound co-applied with PNU-120596: 100 μM compound + 10 μM PNU-120596, compared to PNU-120596 alone or ACh control
# Chain of human α7 nAChR (P36544 23-502): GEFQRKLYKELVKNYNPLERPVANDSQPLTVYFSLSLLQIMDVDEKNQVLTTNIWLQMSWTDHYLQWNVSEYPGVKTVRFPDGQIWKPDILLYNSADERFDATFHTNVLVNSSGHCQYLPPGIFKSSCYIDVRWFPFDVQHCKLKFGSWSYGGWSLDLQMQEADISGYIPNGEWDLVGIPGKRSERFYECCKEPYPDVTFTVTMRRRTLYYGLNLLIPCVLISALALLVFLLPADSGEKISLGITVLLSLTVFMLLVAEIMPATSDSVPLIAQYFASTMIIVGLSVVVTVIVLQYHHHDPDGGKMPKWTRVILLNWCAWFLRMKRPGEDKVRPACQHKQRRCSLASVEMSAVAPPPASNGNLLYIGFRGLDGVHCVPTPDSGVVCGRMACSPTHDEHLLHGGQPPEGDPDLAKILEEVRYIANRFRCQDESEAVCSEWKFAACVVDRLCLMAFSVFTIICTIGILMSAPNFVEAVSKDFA
# Procedure, shortened: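 Human α7 clone co-injected with human RIC3 in Xenopus oocytes. Oocytes were clamped at −60 mV at 24 °C and perfused at 2 ml/min with Ringer's (115 mM NaCl, 2.5 mM KCl, 1.8 mM CaCl2, 10 mM HEPES, 1 μM atropine, pH 7.2). […] Compound was 100 μM, alone or with 10 μM PAM; n = 6–8 oocytes; ANOVA.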
# α3β4 nAChR = α3β4 nAChR (Homo sapiens, UniProt P30926+P32297); assay type: cell-based; conditions: 100 μM n-MP co-applied with 100 μM ACh; alpha:beta RNA 5:1 or 1:5 (either set)
# Chain of α3β4 nAChR (P32297 32-505): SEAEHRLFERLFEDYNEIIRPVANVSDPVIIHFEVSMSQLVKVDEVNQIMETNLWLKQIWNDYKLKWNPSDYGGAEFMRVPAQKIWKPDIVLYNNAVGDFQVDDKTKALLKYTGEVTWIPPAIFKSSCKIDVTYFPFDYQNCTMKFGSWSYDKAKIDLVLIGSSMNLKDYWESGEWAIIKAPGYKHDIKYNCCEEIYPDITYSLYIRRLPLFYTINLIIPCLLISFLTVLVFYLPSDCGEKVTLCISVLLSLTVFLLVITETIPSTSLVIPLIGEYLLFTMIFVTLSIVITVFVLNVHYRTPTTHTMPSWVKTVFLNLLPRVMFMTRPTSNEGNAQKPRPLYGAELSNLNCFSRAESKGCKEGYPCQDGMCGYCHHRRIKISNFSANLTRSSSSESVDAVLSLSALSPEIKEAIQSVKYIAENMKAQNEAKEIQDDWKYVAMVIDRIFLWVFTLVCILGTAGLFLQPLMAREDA
# Chain of α3β4 nAChR (P30926 22-498): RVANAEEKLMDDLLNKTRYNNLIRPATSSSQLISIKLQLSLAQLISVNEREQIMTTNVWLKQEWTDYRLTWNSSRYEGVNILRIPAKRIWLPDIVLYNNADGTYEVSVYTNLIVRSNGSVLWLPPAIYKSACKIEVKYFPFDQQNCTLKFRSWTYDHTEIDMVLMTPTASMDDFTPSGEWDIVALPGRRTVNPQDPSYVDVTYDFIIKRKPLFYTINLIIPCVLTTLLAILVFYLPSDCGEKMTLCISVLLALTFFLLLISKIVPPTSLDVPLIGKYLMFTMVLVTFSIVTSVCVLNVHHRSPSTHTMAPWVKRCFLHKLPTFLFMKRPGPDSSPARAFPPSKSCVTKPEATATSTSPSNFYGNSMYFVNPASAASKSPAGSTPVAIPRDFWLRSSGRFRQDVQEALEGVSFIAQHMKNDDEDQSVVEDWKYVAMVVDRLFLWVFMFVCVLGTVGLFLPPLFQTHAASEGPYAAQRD
# Procedure, shortened: (§1)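 Xenopus oocytes were injected with human α3 plus β2 or β4 subunit RNA at alpha:beta ratios of 1:5 or 5:1. Two-electrode voltage clamp at −60 mV, 24 °C, with Ringer's (pH 7.2, 1 μM atropine) at 4 ml/min.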
# α3β2 nAChR = α3β2 nAChR (Homo sapiens, UniProt P17787+P32297); assay type: cell-based; conditions: 100 μM n-MP co-applied with 100 μM ACh
# Chain of α3β2 nAChR (P32297 32-505): as the sequence (P32297 32-505) above
# Chain of α3β2 nAChR (P17787 26-502): as the sequence (P17787 26-502) above
# Procedure, shortened: as §1
# [3] = inferred from use as biomarker of coffee consumption; ref Bresciani et al., 2020; cited from earlier work
# α4(2)β2(2)α5 nAChR = α4(2)β2(2)α5 nAChR (Homo sapiens, UniProt P17787+P30532+P43681); test: Two-electrode voltage clamp of Xenopus oocytes expressing α4β2α5 nAChR; assay type: cell-based; conditions: 100 μM n-MP co-applied with 10 μM ACh
# Chain of α4(2)β2(2)α5 nAChR (P17787 26-502): as above
# Chain of α4(2)β2(2)α5 nAChR (P43681 29-627 limits assumed): as the sequence (P43681 29-627 limits assumed) above
# Chain of α4(2)β2(2)α5 nAChR (P30532 23-468): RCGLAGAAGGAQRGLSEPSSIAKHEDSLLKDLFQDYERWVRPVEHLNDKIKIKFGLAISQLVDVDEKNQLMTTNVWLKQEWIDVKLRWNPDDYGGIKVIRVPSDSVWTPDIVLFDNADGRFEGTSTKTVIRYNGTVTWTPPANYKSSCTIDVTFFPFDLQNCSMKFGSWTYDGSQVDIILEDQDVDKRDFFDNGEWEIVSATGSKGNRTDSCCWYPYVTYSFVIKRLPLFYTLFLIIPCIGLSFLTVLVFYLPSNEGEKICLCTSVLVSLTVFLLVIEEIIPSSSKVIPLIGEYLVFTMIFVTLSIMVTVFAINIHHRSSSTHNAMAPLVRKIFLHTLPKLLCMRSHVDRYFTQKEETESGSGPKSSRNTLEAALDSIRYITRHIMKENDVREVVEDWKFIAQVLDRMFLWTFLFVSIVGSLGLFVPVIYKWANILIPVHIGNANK
# Procedure, shortened: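 Human α4(2)β2(2)α5 receptors expressed in Xenopus laevis oocytes. Voltage-clamped at −60 mV and room temperature (24 °C), perfused at 4 ml/min with atropine-containing Ringer's, pH 7.2. […] At least five oocytes; mean ± S.D.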
# β3α4β2α6β2 nAChR = β3α4β2α6β2 nAChR (Homo sapiens, UniProt P17787+P43681+Q05901+Q15825); assay type: cell-based; conditions: 100 μM n-MP co-applied with 30 μM ACh
# Chain of β3α4β2α6β2 nAChR (Q05901 25-458 limits assumed): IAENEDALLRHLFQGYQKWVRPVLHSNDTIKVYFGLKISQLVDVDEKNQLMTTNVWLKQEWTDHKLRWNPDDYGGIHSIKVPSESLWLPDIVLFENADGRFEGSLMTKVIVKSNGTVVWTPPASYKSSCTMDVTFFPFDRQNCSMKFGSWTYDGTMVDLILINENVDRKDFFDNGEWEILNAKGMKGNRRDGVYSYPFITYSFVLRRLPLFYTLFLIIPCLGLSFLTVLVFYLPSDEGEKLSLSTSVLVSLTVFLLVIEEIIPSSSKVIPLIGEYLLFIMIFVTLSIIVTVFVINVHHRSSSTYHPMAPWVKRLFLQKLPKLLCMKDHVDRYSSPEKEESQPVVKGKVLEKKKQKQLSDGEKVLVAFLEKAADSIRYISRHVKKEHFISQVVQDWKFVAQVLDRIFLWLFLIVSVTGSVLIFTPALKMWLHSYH
# Chain of β3α4β2α6β2 nAChR (P43681 29-627 limits assumed): as the sequence (P43681 29-627 limits assumed) above
# Chain of β3α4β2α6β2 nAChR (P17787 26-502): as the sequence (P17787 26-502) above
# Chain of β3α4β2α6β2 nAChR (Q15825 26-494): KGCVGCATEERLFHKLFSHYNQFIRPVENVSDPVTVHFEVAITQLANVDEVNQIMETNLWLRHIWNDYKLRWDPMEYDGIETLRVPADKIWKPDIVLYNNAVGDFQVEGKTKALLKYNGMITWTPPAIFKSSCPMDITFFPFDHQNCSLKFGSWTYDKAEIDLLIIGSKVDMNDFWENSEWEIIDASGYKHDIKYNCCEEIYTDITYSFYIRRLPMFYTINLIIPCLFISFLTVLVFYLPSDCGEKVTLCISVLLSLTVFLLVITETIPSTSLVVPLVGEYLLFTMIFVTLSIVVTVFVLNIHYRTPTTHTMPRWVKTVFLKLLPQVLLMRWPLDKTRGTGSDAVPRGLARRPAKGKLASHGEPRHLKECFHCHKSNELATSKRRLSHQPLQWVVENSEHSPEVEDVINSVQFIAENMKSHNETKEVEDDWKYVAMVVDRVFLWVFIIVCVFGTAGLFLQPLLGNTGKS
# Chain of β3α4β2α6β2 nAChR (P17787 26-502): as the sequence (P17787 26-502) above
# Procedure, shortened: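 Oocytes from female Xenopus laevis expressed human β3α4β2α6β2 from a linked-subunit concatamer. Two-electrode voltage clamp at −60 mV and 24 °C. Bath perfusion at 4 ml/min with Ringer's (115 mM NaCl, 2.5 mM KCl, 1.8 mM CaCl2, 10 mM HEPES, 1 μM atropine, pH 7.2). […] Responses were relative to the mean of the two controls; n = 6, mean ± S.D.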
# Chain of high sensitivity (HS) α4(2)β2(3) nAChR (P17787 26-502): as above
# Chain of high sensitivity (HS) α4(2)β2(3) nAChR (P43681 29-627 limits assumed): as the sequence (P43681 29-627 limits assumed) above
# Chain of high sensitivity (HS) α4(2)β2(3) nAChR (P17787 26-502): as the sequence (P17787 26-502) above
smiles,measurement,setting,value
"CC(=O)OCC[N+](C)(C)C [ACh, Acetylcholine chloride, reference compound]","Imax, From replicates, Averages ± S.D.",[1],1.535 ± 0.080
same,"Imax, From Figure 7",[2],2.327 ± 0.395
same,"Imax, From replicates, Averages ± S.D.",[2],2.290 ± 0.714
"Cn1c(=O)c2c(ncn2C)n(C)c1=O [caffeine, reference compound]",Effect on ACh-evoked peak-current responses of HS α4β2 receptors,[1],lacks significant nAChR activity
same,α7 net-charge response to compound co-applied with PNU-120596,human α7 nAChR,lacks significant nAChR activity
same,Effect on ACh-evoked peak-current responses of LS α4β2 receptors,[2],lacks significant nAChR activity
C[N+](C)(C)CCO [choline],EC50,human α7 nAChR,~200 µM
same,Net charge Imax with PNU-120596 co-application versus applied alone,human α7 nAChR; 10 μM PNU-120596,roughly 100 fold
same,α7 net-charge response to compound co-applied with PNU-120596,human α7 nAChR,greater than the initial ACh controls
"C[N+]1(C)CCCCC1 [dMP, 1,1-dimethylpiperidium]",Effect on ACh-evoked peak-current responses of HS α4β2 receptors,[1],decreasing the responses of HS receptors; also recorded: strongly inhibited
same,α7 net-charge response to compound co-applied with PNU-120596,human α7 nAChR,large responses
same,α7 response to compound applied alone,"human α7 nAChR; 100 μM compound, compared to 60 μM ACh control",comparable to those stimulated by the control application of 60 μM ACh
same,Effect on ACh-evoked peak-current responses of LS α4β2 receptors,[2],increasing the responses of LS receptors
"C[n+]1ccccc1 [n-MP, 1-methylpyridinium]",Effect on ACh responses of α3β4 receptors,α3β4 nAChR,no effect
same,Effect on ACh responses of α3β2 receptors with high levels of β2,α3β2 nAChR; alpha:beta RNA 1:5,no effect
same,Effect on ACh responses of α3β2 receptors with high levels of α3,α3β2 nAChR; alpha:beta RNA 5:1,significant potentiation
same,Bioavailability,[3],good bioavailability
same,Effect on ACh responses of α4β2α5 receptors,α4(2)β2(2)α5 nAChR,antagonist
same,Effect on ACh-evoked peak-current responses of HS α4β2 receptors,[1],decreasing the responses of HS receptors; also recorded: decreasing those of HS receptors
same,Mode of action on HS α4β2 ACh-evoked responses,"[1]; 100 μM n-MP, ACh competition experiment",competitive antagonist
same,Effect of bath-applied n-MP on HS α4β2 ACh responses,"[1]; varying bath concentrations, periodic 10 μM ACh applications","concentration-dependent, and only partially reversible, inhibition"
same,α7 net-charge response to compound co-applied with PNU-120596,human α7 nAChR,PAM-dependent responses
same,Effect on ACh responses of α6-containing receptors,β3α4β2α6β2 nAChR,no significant effect
same,Effect on ACh-evoked peak-current responses of LS α4β2 receptors,[2],increasing the responses of LS receptors
same,Mode of action on LS α4β2 receptors,"[2]; 100 μM n-MP, 10 to 100 μM ACh",working as a PAM at those intermediate concentrations
same,LS α4β2 ACh responses after n-MP washout,[2]; 300 μM n-MP bath application,significant increases
same,"Imax of ACh, From Figure 7","[2]; LS, ACh co-applied with 100 μM n-MP, relative to 100 μM ACh control",1.824 ± 0.062
same,Effect of bath-applied n-MP on LS α4β2 ACh responses,"[2]; varying bath concentrations, periodic 100 μM ACh applications",small concentration-dependent increase
